Calls of active or inactive are those of the source. The calls are words filed in the database; no cut-off is given here.
system: HL-60; test: Cytotoxicity against human HL60 cells after 48 hrs by MTT assay; assay type: functional, cell-based; conditions: HL-60, 48 h
How it was run: (§1)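 Cells seeded at 5000 per well, left overnight, then exposed to compound at 0–50 μM for 48 h. MTT (20 μL of 2.5 mg mL−1) added for a further 4 h at 37 °C, formazan dissolved in DMSO, absorbance read at 570 nm. Quadruplicate wells, N > 2 determinations, mean IC50 taken as the concentration reducing cell number to 50%.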

SMILES	IC50 [µM]
Cc1ccc(Cn2c(/C=C3\SC(=S)N(CC(=O)O)C3=O)nc3cc(Cl)ccc32)cc1	2.72
O=C(O)CN1C(=O)/C(=C/c2nc3ccccc3n2CC(=O)c2ccc(Cl)cc2)SC1=S	2.43
O=C(O)CN1C(=O)/C(=C/c2nc3ccccc3n2Cc2ccc(F)c(F)c2)SC1=S	2.74
O=C(O)CN1C(=O)/C(=C/c2nc3ccccc3n2Cc2ccccc2F)SC1=S	0.21
O=C(O)CN1C(=O)/C(=C/c2nc3ccc(Cl)cc3n2Cc2ccccc2F)SC1=S	5.23
COc1ccc2nc(/C=C3\SC(=S)N(CC(=O)O)C3=O)n(Cc3ccccc3F)c2c1	6.44

system: HeLa; test: Cytotoxicity against human HeLa cells after 48 hrs by MTT assay; assay type: functional, cell-based; conditions: not given; how it was run: as §1

SMILES	IC50 [µM]
Cc1ccc(Cn2c(/C=C3\SC(=S)N(CC(=O)O)C3=O)nc3cc(Cl)ccc32)cc1	21.4
O=C(O)CN1C(=O)/C(=C/c2nc3ccccc3n2CC(=O)c2ccc(Cl)cc2)SC1=S	27.3
O=C(O)CN1C(=O)/C(=C/c2nc3ccccc3n2Cc2ccc(F)c(F)c2)SC1=S	16
O=C(O)CN1C(=O)/C(=C/c2nc3ccccc3n2Cc2ccccc2F)SC1=S	0.64
O=C(O)CN1C(=O)/C(=C/c2nc3ccc(Cl)cc3n2Cc2ccccc2F)SC1=S	7.62
COc1ccc2nc(/C=C3\SC(=S)N(CC(=O)O)C3=O)n(Cc3ccccc3F)c2c1	28.1

system: MDA-MB-231; test: Cytotoxicity against human MDA-MB-231 cells after 48 hrs by MTT assay; assay type: functional, cell-based; conditions: MDA-MB-231, 48 h; how it was run: as §1

SMILES	IC50 [µM]
Cc1ccc(Cn2c(/C=C3\SC(=S)N(CC(=O)O)C3=O)nc3cc(Cl)ccc32)cc1	13.7
O=C(O)CN1C(=O)/C(=C/c2nc3ccccc3n2CC(=O)c2ccc(Cl)cc2)SC1=S	1.12
O=C(O)CN1C(=O)/C(=C/c2nc3ccccc3n2Cc2ccc(F)c(F)c2)SC1=S	3.76
O=C(O)CN1C(=O)/C(=C/c2nc3ccccc3n2Cc2ccccc2F)SC1=S	0.33
O=C(O)CN1C(=O)/C(=C/c2nc3ccc(Cl)cc3n2Cc2ccccc2F)SC1=S	9.57
COc1ccc2nc(/C=C3\SC(=S)N(CC(=O)O)C3=O)n(Cc3ccccc3F)c2c1	22.4

organism: Homo sapiens; test: Poison activity at human topoisomerase 2 assessed as […] at 50 uM after 6 mins by agarose gel electrophoresis; conditions: not given

SMILES	Activity
O=C(O)CN1C(=O)/C(=C/c2nc3ccccc3n2Cc2ccccc2F)SC1=S	inactive

system: A549; test: Cytotoxicity against human A549 cells after 48 hrs by MTT assay; assay type: functional, cell-based; conditions: A549, 48 h; how it was run: as §1

SMILES	IC50 [µM]
Cc1ccc(Cn2c(/C=C3\SC(=S)N(CC(=O)O)C3=O)nc3cc(Cl)ccc32)cc1	38.6
O=C(O)CN1C(=O)/C(=C/c2nc3ccccc3n2CC(=O)c2ccc(Cl)cc2)SC1=S	9.85
O=C(O)CN1C(=O)/C(=C/c2nc3ccccc3n2Cc2ccc(F)c(F)c2)SC1=S	13.4
O=C(O)CN1C(=O)/C(=C/c2nc3ccccc3n2Cc2ccccc2F)SC1=S	2.67
O=C(O)CN1C(=O)/C(=C/c2nc3ccc(Cl)cc3n2Cc2ccccc2F)SC1=S	26.9
COc1ccc2nc(/C=C3\SC(=S)N(CC(=O)O)C3=O)n(Cc3ccccc3F)c2c1	36.2

system: PC-3; test: Cytotoxicity against human PC3 cells after 48 hrs by MTT assay; assay type: functional, cell-based; conditions: PC-3, 48 h; how it was run: as §1

SMILES	IC50 [µM]
Cc1ccc(Cn2c(/C=C3\SC(=S)N(CC(=O)O)C3=O)nc3cc(Cl)ccc32)cc1	26.7
O=C(O)CN1C(=O)/C(=C/c2nc3ccccc3n2CC(=O)c2ccc(Cl)cc2)SC1=S	6.45
O=C(O)CN1C(=O)/C(=C/c2nc3ccccc3n2Cc2ccc(F)c(F)c2)SC1=S	5.97
O=C(O)CN1C(=O)/C(=C/c2nc3ccccc3n2Cc2ccccc2F)SC1=S	1.86
O=C(O)CN1C(=O)/C(=C/c2nc3ccc(Cl)cc3n2Cc2ccccc2F)SC1=S	17.3
COc1ccc2nc(/C=C3\SC(=S)N(CC(=O)O)C3=O)n(Cc3ccccc3F)c2c1	> 50

system: DNA; test: Induction of Escherichia coli pBR322 DNA intercalation assessed as transformation of topoisomerase1-relaxed pBR322 DNA in to supercoiled DNA at 5 uM preincubated for 10 mins followed by topoisomerase-1 addition and measured after 30 mins by agarose gel electrophoresis method; assay type: nucleic-acid assay; conditions: not given
How it was run: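 0.1 μg relaxed DNA incubated with compound 10 min at room temperature, then Topo I (1 U) added, 37 °C for 30 min. Stopped with phenol-chloroform and SDS/EDTA. Products resolved on agarose gel in TAE and imaged under UV.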

SMILES	Activity
CC[n+]1c(-c2ccccc2)c2cc(N)ccc2c2ccc(N)cc21	Active

biological target: T1, DNA topoisomerase 1 (Homo sapiens) (UniProt P11387); test: Inhibition of topoisomerase 1 (unknown origin)-mediated pBR322 DNA relaxation at 50 uM after 30 mins by agarose gel electrophoresis; conditions: not given
T1 sequence (whole entry): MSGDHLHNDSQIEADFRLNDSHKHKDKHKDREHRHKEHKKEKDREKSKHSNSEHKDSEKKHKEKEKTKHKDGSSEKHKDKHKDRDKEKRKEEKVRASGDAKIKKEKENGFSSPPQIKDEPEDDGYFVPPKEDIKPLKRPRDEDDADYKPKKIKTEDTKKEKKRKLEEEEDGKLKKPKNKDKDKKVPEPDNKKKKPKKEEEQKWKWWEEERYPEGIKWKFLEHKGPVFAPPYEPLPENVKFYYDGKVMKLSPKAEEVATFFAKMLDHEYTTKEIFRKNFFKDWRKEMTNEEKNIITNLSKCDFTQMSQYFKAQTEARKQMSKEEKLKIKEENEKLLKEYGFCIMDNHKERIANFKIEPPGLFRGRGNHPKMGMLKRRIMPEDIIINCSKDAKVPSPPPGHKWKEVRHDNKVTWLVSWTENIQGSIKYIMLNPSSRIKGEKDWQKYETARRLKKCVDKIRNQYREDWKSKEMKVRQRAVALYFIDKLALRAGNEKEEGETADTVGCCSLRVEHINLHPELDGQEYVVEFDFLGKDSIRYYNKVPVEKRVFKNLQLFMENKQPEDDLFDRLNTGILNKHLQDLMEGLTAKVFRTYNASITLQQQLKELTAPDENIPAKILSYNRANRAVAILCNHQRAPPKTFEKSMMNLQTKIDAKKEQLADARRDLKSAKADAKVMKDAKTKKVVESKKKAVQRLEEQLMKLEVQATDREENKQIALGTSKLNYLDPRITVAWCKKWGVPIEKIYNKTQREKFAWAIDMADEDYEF
How it was run: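 Topo I relaxation of pBR322 with compound at 30 min, 37 °C, camptothecin positive control. Stopped with SDS/bromophenol blue/glycerol dye, run on 1% agarose in TAE for 1.5 h, Ged Red stained, UV visualized.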

SMILES	inhibition
Cc1ccc(Cn2c(/C=C3\SC(=S)N(CC(=O)O)C3=O)nc3cc(Cl)ccc32)cc1	inactive
O=C(O)CN1C(=O)/C(=C/c2nc3ccccc3n2CC(=O)c2ccc(Cl)cc2)SC1=S	inactive
O=C(O)CN1C(=O)/C(=C/c2nc3ccccc3n2Cc2ccc(F)c(F)c2)SC1=S	inactive
O=C(O)CN1C(=O)/C(=C/c2nc3ccccc3n2Cc2ccccc2F)SC1=S	inactive
O=C(O)CN1C(=O)/C(=C/c2nc3ccc(Cl)cc3n2Cc2ccccc2F)SC1=S	inactive
COc1ccc2nc(/C=C3\SC(=S)N(CC(=O)O)C3=O)n(Cc3ccccc3F)c2c1	inactive

organism: Homo sapiens; test: Inhibition of human topoisomerase 2-mediated pBR322 DNA relaxation at 20 uM after 30 mins by agarose gel electrophoresis; conditions: not given

SMILES	inhibition
Cc1ccc(Cn2c(/C=C3\SC(=S)N(CC(=O)O)C3=O)nc3cc(Cl)ccc32)cc1	Active
O=C(O)CN1C(=O)/C(=C/c2nc3ccccc3n2CC(=O)c2ccc(Cl)cc2)SC1=S	Active
O=C(O)CN1C(=O)/C(=C/c2nc3ccccc3n2Cc2ccc(F)c(F)c2)SC1=S	Active
O=C(O)CN1C(=O)/C(=C/c2nc3ccccc3n2Cc2ccccc2F)SC1=S	Active
O=C(O)CN1C(=O)/C(=C/c2nc3ccc(Cl)cc3n2Cc2ccccc2F)SC1=S	Active
COc1ccc2nc(/C=C3\SC(=S)N(CC(=O)O)C3=O)n(Cc3ccccc3F)c2c1	Active

organism: Homo sapiens; test: Inhibition of human topoisomerase 2-mediated pBR322 DNA relaxation at 50 uM after 30 mins by agarose gel electrophoresis; conditions: not given
How it was run: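 Relaxation of 200 ng supercoiled pBR322 by 1 U Topo II (TopoGEN) in 20 μL buffer: 50 mM Tris-HCl pH 8.0, 150 mM NaCl, 10 mM MgCl2, 2 mM ATP, 0.5 mM DTT, 30 μg/mL BSA. Incubated 30 min at 37 °C, stopped with sarcosyl/glycerol dye. Products run on 1% agarose in TAE (1.5 h, 75 V), Ged Red stained, UV imaged; etoposide positive control.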

SMILES	inhibition
Cc1ccc(Cn2c(/C=C3\SC(=S)N(CC(=O)O)C3=O)nc3cc(Cl)ccc32)cc1	Active
O=C(O)CN1C(=O)/C(=C/c2nc3ccccc3n2Cc2ccc(F)c(F)c2)SC1=S	Active
O=C(O)CN1C(=O)/C(=C/c2nc3ccc(Cl)cc3n2Cc2ccccc2F)SC1=S	Active
COc1ccc2nc(/C=C3\SC(=S)N(CC(=O)O)C3=O)n(Cc3ccccc3F)c2c1	Active

organism: Homo sapiens; test: Inhibition of human topoisomerase 2-mediated pBR322 DNA relaxation at 10 uM after 30 mins by agarose gel electrophoresis; conditions: not given

SMILES	inhibition
Cc1ccc(Cn2c(/C=C3\SC(=S)N(CC(=O)O)C3=O)nc3cc(Cl)ccc32)cc1	Active
O=C(O)CN1C(=O)/C(=C/c2nc3ccccc3n2CC(=O)c2ccc(Cl)cc2)SC1=S	Active
O=C(O)CN1C(=O)/C(=C/c2nc3ccccc3n2Cc2ccc(F)c(F)c2)SC1=S	Active
O=C(O)CN1C(=O)/C(=C/c2nc3ccccc3n2Cc2ccccc2F)SC1=S	Active
O=C(O)CN1C(=O)/C(=C/c2nc3ccc(Cl)cc3n2Cc2ccccc2F)SC1=S	Active
COc1ccc2nc(/C=C3\SC(=S)N(CC(=O)O)C3=O)n(Cc3ccccc3F)c2c1	Active

organism: Homo sapiens; test: Inhibition of catalytic activity of human topoisomerase 2 assessed as decrease in levels of linear pBR322 DNA trapped by etoposide at 50 uM after 6 mins by agarose gel electrophoresis; conditions: not given

SMILES	inhibition
O=C(O)CN1C(=O)/C(=C/c2nc3ccccc3n2Cc2ccccc2F)SC1=S	Active

system: Raji; test: Cytotoxicity against human Raji cells after 48 hrs by MTT assay; assay type: functional, cell-based; conditions: not given; how it was run: as §1

SMILES	IC50 [µM]
Cc1ccc(Cn2c(/C=C3\SC(=S)N(CC(=O)O)C3=O)nc3cc(Cl)ccc32)cc1	20.9
O=C(O)CN1C(=O)/C(=C/c2nc3ccccc3n2CC(=O)c2ccc(Cl)cc2)SC1=S	3.18
O=C(O)CN1C(=O)/C(=C/c2nc3ccccc3n2Cc2ccc(F)c(F)c2)SC1=S	7.25
O=C(O)CN1C(=O)/C(=C/c2nc3ccccc3n2Cc2ccccc2F)SC1=S	1.23
O=C(O)CN1C(=O)/C(=C/c2nc3ccc(Cl)cc3n2Cc2ccccc2F)SC1=S	8.87
COc1ccc2nc(/C=C3\SC(=S)N(CC(=O)O)C3=O)n(Cc3ccccc3F)c2c1	12.3

system: DNA; test: Induction of Escherichia coli pBR322 DNA intercalation assessed as transformation of topoisomerase1-relaxed pBR322 DNA in to supercoiled DNA at 50 uM preincubated for 10 mins followed by topoisomerase-1 addition and measured after 30 mins by agarose gel electrophoresis method; assay type: nucleic-acid assay; conditions: not given
How it was run: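 Unwinding: pBR322 first relaxed by Topo I in buffer (50 mM Tris-HCl pH 7.5, 50 mM KCl, 10 mM MgCl2, 0.5 mM DTT, 0.1 mM EDTA, 30 μg/mL BSA). 0.1 μg relaxed DNA preincubated with compound 10 min at room temperature, then Topo I (1 U) added, 30 min at 37 °C. Phenol-chloroform stop, SDS/EDTA added, agarose electrophoresis in TAE, UV imaging.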

SMILES	Activity
O=C(O)CN1C(=O)/C(=C/c2nc3ccccc3n2Cc2ccccc2F)SC1=S	inactive
